Consider four compounds from ChEMBL document CHEMBL4732100, “Water-soluble inhibitors of ABCG2 (BCRP) - A fragment-based and computational approach” (Eur J Med Chem, 2021).

Values after ≈ are worked out from the molar mass of the structure shown.

Data set [1] has as its target T1, Broad substrate specificity ATP-binding cassette transporter ABCG2 (Homo sapiens, UniProt Q9UNQ0).
T1 sequence (Q9UNQ0 whole entry): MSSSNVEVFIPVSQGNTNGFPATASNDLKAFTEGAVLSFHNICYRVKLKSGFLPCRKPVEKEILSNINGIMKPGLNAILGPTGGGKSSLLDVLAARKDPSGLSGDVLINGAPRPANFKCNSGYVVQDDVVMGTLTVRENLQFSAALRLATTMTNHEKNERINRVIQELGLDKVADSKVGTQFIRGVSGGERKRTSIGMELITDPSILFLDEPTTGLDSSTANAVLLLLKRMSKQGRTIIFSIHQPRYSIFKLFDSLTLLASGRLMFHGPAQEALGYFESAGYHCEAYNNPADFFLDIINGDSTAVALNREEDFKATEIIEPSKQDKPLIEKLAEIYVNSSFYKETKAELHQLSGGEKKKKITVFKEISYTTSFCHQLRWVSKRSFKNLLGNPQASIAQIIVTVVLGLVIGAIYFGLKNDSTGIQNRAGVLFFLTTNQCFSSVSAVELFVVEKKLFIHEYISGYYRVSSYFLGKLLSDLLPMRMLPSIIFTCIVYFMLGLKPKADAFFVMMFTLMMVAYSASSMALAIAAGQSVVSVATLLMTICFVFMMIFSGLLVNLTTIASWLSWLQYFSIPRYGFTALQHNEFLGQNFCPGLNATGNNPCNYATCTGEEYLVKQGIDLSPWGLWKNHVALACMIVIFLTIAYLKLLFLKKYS
Description: Inhibition of human ABCG2 in human MCF7/Topo cells assessed as accumulation of substrate Hoechst […] stain measured after 2 hrs by fluorometric microplate reader assay. Type of data set: cell-based. The note with it: read-out: IC50.

In data set [2] the target is T2, ABCG2 (Homo sapiens, UniProt Q9UNQ0).
T2 sequence (Q9UNQ0 whole entry): T1 sequence (Q9UNQ0 whole entry)
Description: Inhibition of human ABCG2 in human MCF7/Topo cells assessed as accumulation of substrate Hoechst […] stain at 10 uM measured after 2 hrs by fluorometric microplate reader assay relative to FTC. Type of data set: cell-based. The note with it: read-out: Imax.

Data set [3] concerns the target ATP-dependent translocase ABCB1 (Homo sapiens, UniProt P08183). Description: Inhibition of ABCB1 in human KB-V1 cells assessed as accumulation of substrate calcein-AM stain measured after 10 mins by fluorometric microplate reader assay. Type of data set: cell-based. In a few lines:
(§1)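 KB-V1 cells (ABCB1-overexpressing KB variant) kept under 330 nM vinblastine. Calcein-AM accumulation read by fluorescence after intracellular cleavage to calcein. Compounds tested up to 100 µM. Inhibition is normalized to 10 µM tariquidar set to 100% (Imax). Mean ± SEM from ≥3 experiments in triplicate.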

The nature of data set [4]: Inhibition of human ABCC1 expressed in MDCK-MRP1 cells assessed as accumulation of substrate calcein-AM stain measured after 1 hr by fluorometric microplate reader assay. Type of data set: cell-based, Canis lupus familiaris. In a few lines:
(§2)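 MDCK.2 cells transfected with human ABCC1 (MDCK.2-MRP1), trypsinized with 2X trypsin/EDTA for 30 min. Calcein-AM accumulation measured fluorometrically. Compounds tested up to 100 µM. Inhibition is normalized to 30 µM reversan set to 100% (Imax). Mean ± SEM from ≥3 experiments in triplicate.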

Data set [5] deals with T2, ABCG2. In words: Substrate activity at ABCG2 in human MCF7/Topo cells assessed as increase in ATPase activity measured after 1 hr by colorimetric assay relative to sulfasalazine. Type of data set: cell-based. The note with it: read-out: Imax. In short, it runs like this:
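Membranes prepared from MCF-7/Topo cells: homogenized in TMEP buffer pH 7 with protease inhibitors, 500 g spin, then 100,000 g for 1 h. Released inorganic phosphate read by molybdenum blue reaction. Basal activity set to 0% and 30 µM sulfasalazine to 100%. Concentration-response data; mean ± SEM of ≥3 experiments in triplicate.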

Data set [6] in a line: Stability of compound in human plasma at 200 uM measured up to 24 hrs by HPLC-MS analysis. Type of data set: ADME, cell-free. In a few lines:
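Compound from 10 mM DMSO stock incubated in human CPD plasma at 37 °C for up to 24 h. Samples filtered (0.2 µm). Analyzed by RP-HPLC on a C8 column with acetonitrile/0.05% aq TFA gradient 20:80→95:5 over 12 min and UV detection at 220 nm. HPLC-MS run at 0 h and 24 h.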

Data set [7] in a line: Thermodynamic solubility of compound in PBS at pH 7.4 […] by shake-flask method. Type of data set: physicochemical. To be noted: buffer.
The nature of data set [8]: Kinetic solubility of compound in PBS at pH 7.4 measured after 2 hrs by turbidimetric measurement. The note with it: read-out: Kinetic_solubility.
Another data set addresses ABCB1 (Homo sapiens, UniProt P08183). In words: Inhibition of ABCB1 in human KB-V1 cells assessed as accumulation of substrate calcein-AM stain at 10 uM measured after 10 mins by fluorometric microplate reader assay relative to Tariquidar. Type of data set: cell-based. The note with it: probe calcein-AM, read-out: Imax. In short, it runs like this:
as §1

Another data set concerns MDCK-MRP1. Description: Inhibition of human ABCC1 expressed in MDCK-MRP1 cells assessed as accumulation of substrate calcein-AM stain at 30 uM measured after 1 hr by fluorometric microplate reader assay relative to Reversan. Type of data set: cell-based. The note with it: Canis lupus familiaris. In short, it runs like this: as §2
Data set [9] in a line: Cytotoxicity against human MCF7/Topo cells assessed as inhibition of cell proliferation at 10 uM measured by crystal violet based microplate reader assay. In short, it runs like this:
(§3)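 MCF-7/Topo cells grown in DMEM/High with 2% (v/v) 200 mM L-glutamine and 10% FCS at 37 °C, 5% CO2, kept under 550 nM topotecan. Long-term incubation with inhibitor. Value given as corrected T/C = (T−C0)/(C−C0)·100 from absorbance; cytocidal effect (T−C0)/C0·100 when T<C0. Mean ± SEM of two to three experiments, each in octuplicate.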

A short description of data set [10]: Cytotoxicity against human MCF7/Topo cells assessed as inhibition of cell proliferation at 1 uM measured by crystal violet based microplate reader assay. In a few lines:
as §3

What is called IC50 is the concentration at which inhibition is half-maximal.

Chain of ATP-dependent translocase ABCB1 (P08183 whole entry): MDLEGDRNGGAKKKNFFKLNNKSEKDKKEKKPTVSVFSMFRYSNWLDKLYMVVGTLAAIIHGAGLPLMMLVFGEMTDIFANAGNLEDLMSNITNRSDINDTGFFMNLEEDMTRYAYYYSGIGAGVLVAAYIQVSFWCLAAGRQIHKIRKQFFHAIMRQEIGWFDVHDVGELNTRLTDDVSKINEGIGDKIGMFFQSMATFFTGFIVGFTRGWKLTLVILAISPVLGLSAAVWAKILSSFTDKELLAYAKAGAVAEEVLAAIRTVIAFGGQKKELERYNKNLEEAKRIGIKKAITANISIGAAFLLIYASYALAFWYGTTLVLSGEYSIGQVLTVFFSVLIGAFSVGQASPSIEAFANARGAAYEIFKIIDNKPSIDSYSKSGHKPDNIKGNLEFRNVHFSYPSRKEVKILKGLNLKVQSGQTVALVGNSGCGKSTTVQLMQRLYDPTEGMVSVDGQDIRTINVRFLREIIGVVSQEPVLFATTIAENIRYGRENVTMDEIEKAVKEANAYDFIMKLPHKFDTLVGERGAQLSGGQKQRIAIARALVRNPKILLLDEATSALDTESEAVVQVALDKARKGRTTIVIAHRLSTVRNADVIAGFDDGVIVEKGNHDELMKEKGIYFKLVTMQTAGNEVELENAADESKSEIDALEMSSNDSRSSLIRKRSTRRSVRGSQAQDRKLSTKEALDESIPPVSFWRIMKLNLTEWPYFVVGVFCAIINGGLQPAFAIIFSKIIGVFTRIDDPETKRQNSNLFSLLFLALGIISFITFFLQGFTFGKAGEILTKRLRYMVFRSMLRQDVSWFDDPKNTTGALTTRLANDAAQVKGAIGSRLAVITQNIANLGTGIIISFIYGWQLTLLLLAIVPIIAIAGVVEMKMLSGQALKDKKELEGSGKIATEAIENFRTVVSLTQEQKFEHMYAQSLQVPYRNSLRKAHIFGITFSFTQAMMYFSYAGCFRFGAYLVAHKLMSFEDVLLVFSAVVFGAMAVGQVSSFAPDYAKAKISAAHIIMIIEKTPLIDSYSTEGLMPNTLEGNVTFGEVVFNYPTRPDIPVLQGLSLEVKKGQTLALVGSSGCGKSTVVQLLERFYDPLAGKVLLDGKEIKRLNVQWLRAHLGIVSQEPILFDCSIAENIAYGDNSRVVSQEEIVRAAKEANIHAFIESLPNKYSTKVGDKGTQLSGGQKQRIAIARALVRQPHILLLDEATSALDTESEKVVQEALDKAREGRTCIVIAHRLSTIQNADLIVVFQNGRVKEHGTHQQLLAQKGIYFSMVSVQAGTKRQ
Chain of ABCB1 (P08183 whole entry): as above

Consider `Cc1ccc(-c2cn(CCN3CCCC3)nn2)c(NC(=O)c2cc(=O)c3ccccc3o2)c1`, for which the IC50 in data set [1] was 109 nM; in [3] (kb-v1) it was “Not Active”; in data set [4], “Not Active”. On ABCG2 [2], the Emax at 2 h, 10 µM was 103%. The Emax at 1 h at ABCG2 [5] came to 29%. Further, the Stabilty result in data set [6] is reported as “Stable”. In [7], the Therm_solubility amounted to 1.228 µM. For the same compound, in [8], the solubility kinetic at 2 h was determined as 7 µM (≈ 3.1 µg/mL).

As to `Cc1ccc(-c2cn(CCN3CCOCC3)nn2)c(NC(=O)c2cc(=O)c3ccccc3o2)c1`, the IC50 was 188 nM in data set [1], over 1600 nM in [3] (read-out: IC50) and over 1470 nM in data set [4] (read-out: IC50). In addition, the Emax at 2 h, 10 µM on ABCG2 [2] worked out at 108%. Further, the Emax at 10 min, 10 µM at ABCB1 was over 13%. The Imax in the data set with MDCK-MRP1 is over 22%. Moreover, the Activity entry in data set [9] is recorded as “Non-Toxic”. Besides, the Emax at 1 h on ABCG2 [5] is 46%. In [7], this compound came in with a Therm_solubility of 1.144 µM. Further, the solubility kinetic at 2 h in data set [8] amounted to 10 µM (≈ 4.6 µg/mL).

For `CCC(=O)c1ccc(-c2cn(-c3ccc(CCN4CCc5cc(OC)c(OC)cc5C4)cc3)nn2)cc1NC(=O)c1cccc(OC)n1`, the results for the concentration for half-maximal inhibition (IC50) in [1], in data set [3] (kb-v1) and in data set [4] were 322 nM, “Not Active” and “Not Active”, respectively. The Emax at 2 h, 10 µM on ABCG2 [2] is 92%. Also, the Activity result in data set [10] was “Non-Toxic”. In data set [7], this compound displayed a Therm_solubility of under 0.1 µM. Also, the solubility kinetic at 2 h in data set [8] turned out to be 7 µM (≈ 4.53 µg/mL).

As for `CCC(=O)c1ccc(-c2cn(CCN3CCOCC3)nn2)cc1NC(=O)c1cc(=O)c2ccccc2o1`, the IC50 in data set [1] was 312 nM; in data set [3] (read-out: IC50), 1340 nM; in [4] (read-out: IC50), 2080 nM. Besides, the Emax at 2 h, 10 µM at ABCG2 [2] is 95%. Besides, on ABCB1, the Emax at 10 min, 10 µM was 92%. In addition, the Imax in the data set on MDCK-MRP1 is 66%. Moreover, the Activity result in data set [10] is on record as “Non-Toxic”. Also, in data set [7], the Therm_solubility was 0.999 µM. The solubility kinetic at 2 h in [8] was found to be 10 µM (≈ 5.02 µg/mL).
